In publication PMC10441371 (bioRxiv, 2023):
Entries after “also recorded” stand apart in the source; their conditions may differ. Counter-ions that a name gives are not always drawn. Like-named read-outs stand apart in the source and are kept apart here.

Tests used:
[1] = format: in vivo, Sprague Dawley rats; settings: for Levels in liver, mean (SD): wet weight; for Detection in the brain: PCB 52 exposed rats
estrogenic activity = settings: ref Kitamura et al., 2005; cited from earlier work
SULT2A1 = settings: ref Parker et al., 2018; cited from earlier work
thyroid hormone receptor = settings: ref Kitamura et al., 2005; cited from earlier work
SH-SY5Y cell line = settings: ref Rodriguez et al., 2018; cited from earlier work
SULT1E1 = settings: ref Parker et al., 2018; cited from earlier work
N27 cell line = settings: ref Rodriguez et al., 2018; cited from earlier work
[2] = General toxicity: body and organ weights after IP exposure; format: in vivo, Sprague Dawley rats
Outline: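 Rats were female Sprague Dawley, 4–5 weeks old and 75–100 g, acclimated 1 week. Each received a single IP dose of corn oil vehicle or test compound at 1, 10 or 100 mg/kg BW. Body weight was recorded at 5 time points over 3 weeks. After CO2 euthanasia, liver, spleen and thymus were excised; liver weight was adjusted for body weight. Groups were compared by one-way ANOVA with Tukey, p<0.05.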

[3] = test system: dopamine and its metabolites, DOPAL and DOPAC; test: Dopamine and metabolites analysis in striatum; format: in vivo, Sprague Dawley rats; settings: different doses of PCB 52 IP, 3 weeks post injection, vs vehicle
Outline: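 Female Sprague Dawley rats (4–5 weeks, 75–100 g, acclimated 1 week) got a single IP injection of corn oil or test compound in corn oil at 1, 10 or 100 mg/kg BW. They were euthanized after 3 weeks by CO2 and thoracotomy. Nigrostriatal tissue was homogenized in ice-cold 0.3 M perchloric acid and spun at 10,000 g for 10 min. Supernatant went to capillary HPLC with coulometric detection (guard +350, E1 −150, E2 +200 mV). Values are pmol/mg tissue; ANOVA with Tukey.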

CYP2B = settings: PCB 52 exposure; ref Parkinson et al., 1983; cited from earlier work
[4] = test system: endogenous serum metabolites; test: Targeted metabolomics of serum samples; format: in vivo, Sprague Dawley rats; settings: 0 to 100 mg/kg BW IP, 3 weeks
Outline: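 In female Sprague Dawley rats, serum was taken 3 weeks after a single IP dose of vehicle or 1–100 mg/kg test compound. Heart blood clotted ≥30 min at room temperature and was spun at 2,500 g (10 min, 4°C). Extracts (solvent:sample 18:1, −20°C 1 h) were methoximated (60°C 1 h), then TMS-derivatized (60°C 30 min). GC-Orbitrap analysis used EI full scan m/z 56.7–850 against a 94-metabolite list. Intensities were total-normalized; data were analyzed by PLS-DA and dose linear regression with Benjamini-Hochberg FDR.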

[5] = male rats, single IP dose 150 mg/kg BW; ref Parkinson et al., 1983; cited from earlier work
[6] = 10 mg/kg BW PCB 52 IP, 3 weeks after dosing, N = 3
[7] = 100 mg/kg BW PCB 52 IP, 3 weeks after dosing, N = 5
[8] = 1, 10 or 100 mg/kg BW IP, 3 weeks, body weight-adjusted, vs vehicle
[9] = no dose-response relationship observed

With `Oc1cc(Cl)c(-c2cc(Cl)ccc2Cl)cc1Cl` [4-OH-PCB 52, 2,5-dichloro-4-(2,5-dichlorophenyl)phenol] the “Levels in liver, mean (SD)” value [1, 6] was 0.15 ng/g, the “Levels in liver, mean (SD)” value [1, 7] was 0.57 ng/g and the “Detection in the brain” value [1] was “observed in the brain of one animal”. The “Detection in adipose tissue” value ([1]; high-dose group (100 mg/kg BW)) was “detected only in adipose tissue from one animal”, the “Estrogenic activity in vitro” value (estrogenic activity) was “low estrogenic activity” and the “Inhibition of SULT2A1” value (SULT2A1) was “inhibitors”. For the same compound, the “Affinity for the thyroid hormone receptor” value (thyroid hormone receptor) was “low affinity”.
For `O=S(=O)(O)Oc1cc(Cl)c(-c2cc(Cl)ccc2Cl)cc1Cl` [PCB 52 sulfate], the Toxicity (SH-SY5Y cell line) is given as “low micromolar range”, the “Inhibition of SULT2A1” value (SULT2A1) is given as “inhibitors” and the “Inhibition of SULT1E1” value (SULT1E1) is given as “inhibitor”. For the same compound, the Toxicity (N27 cell line) was “low micromolar range”.
For `Clc1ccc(Cl)c(-c2cc(Cl)ccc2Cl)c1` [PCB 52, 2,2',5,5'-Tetrachlorobiphenyl], the “Effect on bodyweight-adjusted liver weights” value ([2]; 10 mg/kg BW IP, 3 weeks, vs vehicle group, p < 0.05) was “significantly smaller; also recorded: significant decrease”, the “Effect on overall body weight” value ([2]; 1, 10 or 100 mg/kg BW IP, 3-week study, vs vehicle) was “did not affect; also recorded: no significant impact” and the “Effect on spleen weights” value [2, 8] was “did not affect”. For the same compound, the “Effect on thymus weights” value [2, 8] was “did not affect”, the “DOPAC levels in the striatum” value [3] was “no significant differences; also recorded: not significantly different” and the “DOPAL levels in the striatum” value [3] was “no significant differences; also recorded: not significantly different”. The “Dopamine levels in the striatum” value [3] was “no significant differences; also recorded: not significantly different”, the “Ratio of mean PCB 52 tissue levels, 100 mg/kg BW vs 10 mg/kg BW dose group” value ([1]; brain (lowest ratio)) was 2.9 and the “Ratio of mean PCB 52 tissue levels, 100 mg/kg BW vs 10 mg/kg BW dose group” value ([1]; highest ratio among tissues, tissue not given) was 5.6. For the same compound, the “Ratio of mean PCB 52 levels, 10 mg/kg BW vs 1 mg/kg BW dose group” value ([1]; liver) was roughly 7.0 times, the “Ratio of mean PCB 52 levels, 10 mg/kg BW vs 1 mg/kg BW dose group” value ([1]; serum) was “approximately 4.0 times” and the “Presence in tissues investigated (adipose, brain, liver, serum)” value ([1]; three weeks following the IP injection) was “present in all tissues investigated”. For the same compound, the “CYP2B enzyme activity in the rat liver” value (CYP2B) was “induced”, the “Serum L-cysteine levels” value [4] was “decreased dose-dependent” and the “Serum L-histidine levels” value [4] was “dose-dependent increase”. For the same compound, the Serum cytosine levels [4] was “decreased dose-dependent”, the Serum erythrose levels [4] was “decreased dose-dependent” and the Serum glycine levels [4] was “dose-dependent increase”. For the same compound, the “Serum orotic acid levels” value [4] was “decreased dose-dependent”, the Serum sphingosine levels [4] was “decreased dose-dependent” and the “Serum linoleic acid levels” value [4, 9] was “significantly affected”. The Serum thymine levels [4, 9] was “significantly affected”, the “Number of significantly altered serum metabolites” value ([4]; out of the 81 metabolites included, raw p-values < 0.05) was 9 and the “Bodyweight-adjusted liver weights vs control” value [5] was “not significantly different”.
With `Oc1cc(Cl)cc(-c2cc(Cl)ccc2Cl)c1Cl` [X1-PCB 52, 2,2’,5,5’-tetrachlorobiphenyl-3-ol] the “Estimated mean level in the serum” value ([1]; 10 mg/kg BW PCB 52 IP, 3 weeks after dosing) was 0.07 ng/kg BW, the “Levels in liver, mean (SD)” value [1, 6] was 0.28 ng/g and the “Levels in serum, mean (SD)” value [1, 7] was 0.69 ng/g. The “Levels in liver, mean (SD)” value [1, 7] was 0.85 ng/g, the “Detection in the brain” value [1] was “observed in the brain of one animal” and the “Detection in adipose tissue” value ([1]; all other exposure groups (below high dose)) was “below the LOD”. The “Detection in adipose tissue” value ([1]; high-dose group (100 mg/kg BW)) was “present”.
